MrgX1 allo act: human MrgX1 positive allosteric modulation, primary screen. Q96LB2. MrgX1-HEK293, Fluo-4 calcium flux, FDSS; stronger effect = higher value. B-score at 10 µM. 310,000 compounds, 0.63% hits. AID 588675;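 active = plate-corrected calcium response at least 3 library SD above typical, normal starting fluorescence, not activating the receptor alone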;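 note: compound read alongside a low EC10 to EC30 dose of BAM8-22 agonist; peak minus trough fluorescence over baseline measured at the second addition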
Target sequence (Q96LB2 whole entry, looked up): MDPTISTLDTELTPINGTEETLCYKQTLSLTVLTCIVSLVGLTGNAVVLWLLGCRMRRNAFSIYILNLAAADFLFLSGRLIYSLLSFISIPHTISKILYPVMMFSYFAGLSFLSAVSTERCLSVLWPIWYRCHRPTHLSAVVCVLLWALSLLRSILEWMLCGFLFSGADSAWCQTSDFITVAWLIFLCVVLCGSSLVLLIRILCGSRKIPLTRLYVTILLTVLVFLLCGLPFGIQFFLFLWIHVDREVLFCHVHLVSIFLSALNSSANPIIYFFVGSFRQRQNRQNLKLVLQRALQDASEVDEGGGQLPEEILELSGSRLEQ
MrgX1 agonist: agonists of human MrgX1 receptor | Q96LB2 | MrgX1-HEK293 cells, Fluo-4 calcium fluorescence, agonist mode; stronger effect = higher value | B-score at 10 µM | 310,000 compounds, 0.44% hits | AID 588627;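 active = calcium response B-score plate-corrected fluorescence ratio at least 3 library SD, with starting fluorescence B-score inside 5 SD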
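times = overnight plating, then 30 min 37 °C plus 30 min room-temperature dye loading | assay system = stable human MrgX1 HEK293 cell line | input = fifteen thousand cells per well | signal = kinetic calcium dye fluorescence, Fluo-4 NW | dosing = compound delivered in addition one of three | read-out = B-scored fluorescence response ratio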
MrgX1 antagonist: human MrgX1 receptor antagonism, primary screen | Q96LB2 | MRGX1-HEK293 calcium flux, Fluo-4, BAM8-22 antagonism; stronger effect = lower value | B-score at 10 µM | 310,000 compounds, 1.3% hits | AID 588676;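 active = calcium-response B-score plate-corrected more than 3 library SD below zero, starting fluorescence within 5 deviations, no agonist response on first addition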;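 note: peak minus trough fluorescence over baseline after final BAM8-22 challenge near maximal dose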
RGS4 block: human RGS4 inhibition | P49798 | HEK293 M3R/RGS4 inducible, Fluo-4 calcium flux; stronger effect = higher value; triggered by carbachol at its EC20 | B-score at 10 µM | 310,000 compounds, 0.45% hits | AID 463165;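 active = B-score, a plate-corrected calcium signal, over three deviations above library mean, with baseline fluorescence within five deviations of library mean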;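 note: RGS4 expression induced by doxycycline in cells with stable M3 receptor; B-score is computed from the integrated fluorescence ratio over baseline after carbachol; higher B-score means a larger calcium signal and so more RGS4 inhibition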
RGS4 act: RGS4 potentiation or activation; HEK293 M3R/inducible RGS4, carbachol calcium flux Fluo4; stronger effect = lower value; B-score at 10 µM; 310,000 compounds, 0.92% hits; AID 463111;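 active = B-score of the integrated calcium signal more than 4 SD below the library mean, with starting fluorescence not abnormally high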;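 note: negative B-score means reduced calcium response which marks RGS4 activation or potentiation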
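Reagent: ECmax carbachol challenge; Test system: M3R-expressing HEK293 line, RGS4 induced by doxycycline; Schedule: overnight RGS4 induction, 30 min dye load 37 °C, 20 min compound RT; Detection: calcium dye Fluo4 fluorescence; Read-out: Agonist-evoked peak-minus-minimum fluorescence over baseline, integrated ratio, B score.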
RGS4 inh valid: validation of RGS4 inhibitors. 1,700 compounds, 65% hits. HEK293 M3R/RGS4, carbachol calcium Fluo-4 fluorescence; carbachol added at its EC20; 0 = buffer wells, 100 = carbachol control. calcium response, % at 10 µM. shares compounds with RGS4 block;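 active = duplicate-averaged calcium response above the buffer-only control mean plus 5 SD of those controls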;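 note: integrated fluorescence ratio F max minus min over baseline F0; higher response in RGS4-induced cells means RGS4 inhibition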
RGS4 uninduced: non-induced cell nonspecific activity of RGS4 inhibitors | activity (percent), % at 10 µM | HEK293 M3R non-induced, carbachol calcium Fluo-4; submaximal (EC20) carbachol stimulus; buffer wells 0%, carbachol control wells 100% | AID 493000 | shares compounds with RGS4 block | 1,900 compounds, 20% hits; call rule not given here;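 note: RGS4 induction absent so cells express M3R without RGS4; higher means more calcium signal and flags a non-specific hit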
RGS4 inh ctr2: signal in non-induced cells without carbachol, RGS4 inhibitor counter-screen | shares compounds with RGS4 block | HEK293 M3R/RGS4 non-induced, Fluo-4 calcium, no carbachol; normalised: buffer wells 0%, carbachol wells 100% | calcium response (agonist-mode artifact), % at 10 µM | 1,900 compounds, 22% hits;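 active = duplicate-averaged calcium rise in uninduced cells above buffer wells' mean plus 5 SD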
An asterisk follows results filed as active; i = inactive; . = no result shown. Hits are enriched below; roughly 3.5% of the tested compounds scored in any of these assays.

SMILES	MrgX1 allo act	MrgX1 agonist	MrgX1 antagonist	RGS4 block	RGS4 act	RGS4 inh valid	RGS4 uninduced	RGS4 inh ctr2
CN(C)C=Nc1nonc1-c1ccccc1	i	i	i	i	i	.	.	.
CCOC(=O)C1C(=O)C=C(c2cccc(NS(C)(=O)=O)c2)CC1c1ccco1 (stereo unspecified)	i	i	i	i	i	.	.	.
CN(C)CCC(O)(c1ccccc1)c1ccccc1	i	i	i	i	i	.	.	.
Cc1cc(C)c(C)c(S(=O)(=O)N2CCC(C(=O)N3CC(C)CC(C)C3)CC2)c1C (stereo unspecified)	i	i	i	i	i	.	.	.
CC(Cc1ccccc1)NC(=S)CN1CCCC1=S (stereo unspecified)	i	i	i	i	i	.	.	.
COc1ccc2[nH]cc(CCNC(=O)C3CCCCC3)c2c1	i	i	i	i	i	.	.	.
CC(C)CC(=O)/C(=C\c1ccc(Cl)cc1Cl)n1cncn1	.	.	.	6.8*	i	16%*	i	20%*
O=C(O)c1ccccc1C(=O)Nc1cccc([N+](=O)[O-])c1	i	i	i	i	i	.	.	.
C=CCNC(=S)NNc1nc2c(c(=O)[nH]1)C1(CCCC1)Cc1ccccc1-2	i	i	i	9.8*	i	22%*	i	i
O=C1/C(=C\c2ccco2)SC(=S)N1Cc1ccccc1	i	i	i	i	i	.	.	.
CCN(C(=O)COc1ncnc2scc(-c3ccc(F)cc3)c12)C1CCS(=O)(=O)C1 (stereo unspecified)	i	i	i	i	i	.	.	.
O=C(CSc1nnc(CNC(=O)c2ccc(F)cc2)o1)NCc1ccc(F)cc1	i	i	i	i	i	.	.	.
COCCN(C(=O)c1ccc(-c2ccc(Cl)cc2)o1)c1c(N)n(Cc2ccccc2)c(=O)[nH]c1=O	i	i	i	i	i	.	.	.
C#CCOCCOCCOCCNc1nc(N2CCN(C(=O)CCCCCCCCCCNC(=O)[C@H]([C@@H](C)CC)n3cc(CCCCCN)nn3)CC2)nc(N2CCN(C(=O)CCCCCCCCCCNC(=O)[C@@H]([C@H](C)O)n3cc(C)nn3)CC2)n1	i	i	i	.	.	.	.	.
CCOC(=O)N1CCc2c(sc3c2C(=O)NC(c2ccccc2)N3)C1 (stereo unspecified)	i	i	i	i	i	.	.	.
O=C1Nc2ccccc2/C1=N/N=C/c1ccc(-c2ccc([N+](=O)[O-])cc2)o1	.	.	.	4.8*	i	7.5%*	35%*	i
COC(=O)c1sc(NC(=O)CSc2nc3cccnc3n2C2CCCCC2)nc1C	i	i	i	4.9*	i	9.5%*	i	i
